Source: PubChem BioAssay (several laboratories)
A selection: hits, their analogues and other compounds. The true share with any hit is near 1.1%.
ABCB6 inh MLPCN: ABCB6 transporter inhibitors, primary screen, K562-ABCB6 cells, flow cytometry, MLPCN library; K562-ABCB6 porphyrin accumulation, 1 h; stronger effect = lower value; ATP-binding cassette sub-family B member 6 (Homo sapiens), Q9NP58; actives 0.19% (n = 360,000); fluorescence ratio to DMSO, % at 10 µM;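 active means fluorescence ratio to DMSO below 75%, the collection mean minus 3 SD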;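 further: signal is porphyrin accumulated inside mitochondria; 100% equals median channel fluorescence of DMSO control wells; lower ratio means ABCB6 inhibition with less porphyrin fluorescence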
FAS-TE inh: FAS thioesterase domain inhibitors, primary screen, biochemical, fluorescence intensity, uHTS; Fatty acid synthase (Homo sapiens), P49327; recombinant FAS-TE, OMFH fluorogenic substrate, fluorescence endpoint; inhibition, % at 15 µM; actives 0.67% (n = 360,000);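 active means compounds whose normalised, plate-corrected inhibition of enzyme fluorescence in the single-dose primary screen is 50% or more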;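 further: 0% = DMSO with enzyme and 100% = substrate without enzyme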
SENP1 inh: human SENP1 catalytic domain inhibitors, primary screen, biochemical, FRET, uHTS | recombinant SENP1 catalytic domain, CyPet-SUMO1-YPet FRET cleavage | inhibition, % at 10 µM | actives 0.21% (n = 360,000) | AID 624204, 2012;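 active means inhibition at least 30% at 10 µM, raw YFP signal under a set limit, fluorescence ratio 0.5 to 1.5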;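 further: 0% = enzyme with DMSO and 100% = no enzyme wells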
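Controls: no-enzyme wells low, DMSO-plus-enzyme wells high control. Test system: human recombinant His6-tagged SENP1 catalytic domain enzyme. Reagent: SFCypet-SUMO1-SFYpet FRET protein substrate, 25 nM final. Doses: one dose per compound, 10 µM, 0.5% DMSO. Detection: FRET, CFP and YFP emission. Timing: 50 min reaction at room temperature.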
hiPSC survival: enhancers of single-cell hiPSC survival, primary screen, ATPlite luminescence | 100% = ROCK inhibitor wells, 0% = DMSO | survival enhancement, % at 20 µM | actives 0.044% (n = 360,000) | AID 602274, 2012; in the data active means survival enhancement above about 18%;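 further: cells exposed to compounds for 16 hours before the ATP read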
FAS-TE inh conf: FAS thioesterase domain inhibitors, confirmation, biochemical, fluorescence intensity, single concentration. AID 624325, 2012. recombinant FAS-TE, OMFH fluorogenic substrate. actives 45% (n = 2,300). inhibition, % at 15 µM. shares compounds with FAS-TE inh;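 active means compounds inhibiting the enzyme by at least 50% at 15 µM in any one of the replicates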;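 further: 0% = enzyme with DMSO only and 100% = wells lacking enzyme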
Starred values were filed as active, the others as inactive; nt = not tested or not shown.

SMILES | ABCB6 inh MLPCN | FAS-TE inh | SENP1 inh | hiPSC survival | FAS-TE inh conf
Cc1nnc(N)s1 | 93 | -4 | 2 | -1 | nt
CC(C)(C)OC(=O)NCCc1onc(-c2cccc([N+](=O)[O-])c2)c1C(=O)O | 107 | 81* | 2 | 5 | 87*
CC(C#N)Sc1ncnc2sc(-c3ccccc3)cc12 (stereo not drawn) | 77 | 25 | -7 | 0 | nt
CC(NC(=O)c1ccc([N+](=O)[O-])cc1Cl)C1CC2CCC1C2 (stereo not drawn) | 101 | 57* | 1 | -1 | 66*
NC(=O)c1ccc(C(F)(F)F)n(Cc2c(Cl)cccc2Cl)c1=O | 92 | 50* | 3 | -1 | 41
CC(C)Oc1ccc(S(=O)(=O)N2CCOCC2)cc1NC(=O)C1=COCCO1 | 92 | -1 | 0 | 1 | nt
O=C(Nc1ccc(Nc2ccccc2)cc1)c1cc([N+](=O)[O-])ccc1Cl | 101 | 59* | 1 | 0 | 49*
CCCCCn1c(CN2CCN(c3cccc(Cl)c3)CC2)nc2c1c(=O)n(C)c(=O)n2C | 91 | 79* | 4 | 0 | 35*
Cc1ccc(CNC(=O)c2ccc(N3CCC4(CC3)CC(c3ccccc3)=NO4)c(NC(=O)c3c(Cl)cccc3Cl)c2)cc1 | 101 | 63* | -1 | 0 | 21
COc1ccc([N+](=O)[O-])cc1NC(=O)C(C)c1ccccc1 (stereo not drawn) | 99 | 45 | 0 | 0 | nt
C/C(=N\NC(=S)NC1CCCCC1)c1ccc(OC(F)F)cc1OC(F)F | 97 | 57* | 1 | 0 | 45
CCN1C(=O)[C@H]2[C@@H](c3ccc(-c4ccc(Cl)c(Cl)c4)cc3)N[C@@](Cc3ccccc3)(C(=O)OC)[C@H]2C1=O | 99 | 89* | -2 | -2 | 13
CCOC1=C2[C@@H](CN(S(=O)(=O)c3ccc(C)cc3)[C@H]2c2ccccc2)[C@H]2C(=O)N(c3ccccc3)C(=O)[C@H]2C1 | 102 | 28 | 3 | 1 | nt
Cc1ccc(NC(=O)c2ccc(Cl)c(S(=O)(=O)Nc3c(C)n(C)n(-c4ccccc4)c3=O)c2)cc1Cl | 102 | 76* | -1 | 0 | 18
CCCCc1ccc(C2C3=C(CC(C)(C)CC3=O)NC3=C2C(=O)c2ccccc23)cc1 (stereo not drawn) | 104 | 63* | 3 | -2 | 11
Cn1c(-c2ccccc2)cnc1NCc1cccc([N+](=O)[O-])c1 | 99 | 71* | -1 | 0 | 67*
Cc1cccc(C)c1OCCOC(=O)c1ccc(S(=O)(=O)N2CCCC2)cc1 | 97 | 20 | 1 | 1 | nt
CSCCC(C(=O)NC(C)(C)C)n1c(-c2cccc(NC(C)=O)c2)nc2ccccc21 (stereo not drawn) | nt | nt | -3 | nt | nt
Cc1cccc(CS(=O)(=O)Cc2ccc(C(=O)NC(C)c3ccccc3)o2)c1 (stereo not drawn) | 101 | -2 | 2 | 0 | nt
COc1ccc(/C=N/NC(=O)c2ccc(CN3c4cccc5cccc(c45)S3(=O)=O)cc2)cc1 | 112 | 79* | -7 | -1 | 10
O=C(NC(Cc1c[nH]c2ccccc12)C(=O)Nc1ccc(F)c([N+](=O)[O-])c1)c1cccs1 (stereo not drawn) | 90 | 63* | 1 | -1 | 63*
C[C@@H]1CN([C@H](C)CO)C(=O)c2cc(NC(=O)Nc3ccc(F)cc3)ccc2O[C@@H](C)CCCCO[C@H]1CN(C)S(=O)(=O)c1cccs1 | 99 | 81* | 0 | 0 | 78*
COCCN1C(=O)CN(S(C)(=O)=O)CC1(C)C(=O)NCc1ccccc1 (stereo not drawn) | nt | nt | 0 | nt | nt
C/C(=N\NC(=O)c1ccc(OC2OCCOC2Oc2ccc(C(=O)N/N=C(\C)c3ccncc3)cc2)cc1)c1ccncc1 (stereo not drawn) | 94 | -1 | 1 | -1 | nt
COc1ccc(C(C(=O)NC2CCCC2)N(C(=O)c2snc(-c3ccc(F)cc3)c2N)c2ccc(OC)cc2)cc1 (stereo not drawn) | 92 | 59* | 4 | 0 | 27
SMILES | ABCB6 inh MLPCN | FAS-TE inh | SENP1 inh | hiPSC survival | FAS-TE inh conf
C=CCOc1ccc(/C=C/C(=O)OCC(=O)NCC(=O)Nc2c(C)cc(C)cc2C)cc1 | 101 | -14 | -1 | -1 | nt
CCC1CCC(c2nnc(-c3ccc([N+](=O)[O-])cc3)o2)CC1 (stereo not drawn) | 98 | 6 | 3 | 0 | nt
N#CCSc1ccc(S(=O)(=O)N2CCOCC2)cn1 | 101 | -7 | -5 | 1 | nt
CC(=O)C(Cc1ccccc1)NC(=O)COC(=O)c1cc(S(=O)(=O)N2CCOCC2)ccc1F (stereo not drawn) | 96 | -6 | 0 | 2 | nt
CCCCn1c(CN2CCN(c3ccccc3)CC2)nc2c1c(=O)n(C)c(=O)n2C | 97 | 50* | -2 | -1 | 50*
CCN(C(=O)COC(=O)c1cc([N+](=O)[O-])ccc1N1CCOCC1)C1CCS(=O)(=O)C1 (stereo not drawn) | 101 | 4 | 1 | 0 | nt
O=C1CC(N(CCc2ccccc2)C(=S)Nc2cc(Cl)ccc2Cl)C(=O)N1c1c(Cl)cccc1Cl (stereo not drawn) | 93 | 56* | 1 | 0 | 9
CC[C@@]12C(=O)N(c3ccc(OC)cc3)C(=O)N1[C@H](c1ccc(Cl)cc1)[C@@H]1C(=O)N(C3CCCCC3)C(=O)[C@@H]12 | 99 | 67* | 2 | 1 | 42
COc1cccc(-c2cnc3c(NC=O)cc(-c4ccc(S(C)(=O)=O)cc4)cn23)c1 | 96 | 55* | -10 | -2 | 56*
O=C(COC(=O)c1ccc([N+](=O)[O-])o1)NCCc1ccccc1 | 98 | 0 | -37 | 0 | nt
COc1ccc(-c2csc3ncnc(N4CCN(S(=O)(=O)c5cccc(C(F)(F)F)c5)CC4)c23)cc1 | 102 | 50* | -5 | 2 | 8
O=C(N/C(=C/C=C\c1ccccc1)C(=O)N1CCOCC1)c1ccc(Br)cc1 | 94 | 65* | 1 | 0 | 61*
O=C(CSc1ncnc2c1cnn2-c1ccccc1)NC1CCCC1 | 102 | 61* | 1 | 0 | 55*
Cc1ccc(C(=O)c2c3ccccc3[n+]([O-])n2CCC(N)=O)cc1 | 97 | -6 | 4 | 1 | nt
Cc1ccc(CN2CC(C(=O)Nc3ncccc3C)CC2=O)cc1 (stereo not drawn) | 102 | -3 | 3 | 0 | nt
C#CCNC(=O)c1ccc2sc([C@@H]3O[C@H](CO)[C@H](O)[C@H](O)[C@H]3O)nc2c1 | 96 | -10 | 1 | 4 | nt
CCOC(=O)N1C2=NC(C(=O)OC)=C(C(=O)OC)[C@@H]3N(C)c4ccccc4[C@]23C[C@H]1C(=O)OC | 99 | -12 | 6 | 1 | nt
COc1ccc2cc3cc(C(=O)N4CC(C)CC(C)C4)oc3nc2c1 (stereo not drawn) | 97 | 69* | 0 | 1 | 75*
COc1ccc(NC(=O)CCN2C(=O)c3cccc([N+](=O)[O-])c3C2=O)cc1 | 102 | 2 | 1 | 2 | nt
